Measured values as given in ChEMBL document CHEMBL4765431, “Novel phthalide derivatives: Synthesis and anti-inflammatory activity in vitro and in vivo” (Eur J Med Chem, 2020).
The source made the active and inactive calls. No cut-off for these calls is given here.

Tests used:
[1] = tested on: RAW264.7; assay: Activation of Nrf2/HO-1 signalling pathway in mouse RAW264.7 cells assessed as inhibition of LPS-induced NO production at 2 uM preincubated for 1 hr in presence of NAC followed by LPS stimulation and measured after 24 hrs by Griess reagent-based assay; assay type: cell-based; conditions: time 25.0 hrs
Procedure, shortened: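 Cells pretreated 1 h with or without NAC 5 mM alongside 2 µM compound, then LPS 0.5 µg/mL for 24 h. Medium NO measured by Griess reagent. Means ± SD of three independent experiments.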

[2] = tested on: RAW264.7; assay: Antiinflammatory activity in mouse RAW264.7 cells assessed as inhibition of LPS-induced nitric oxide production at 10 uM preincubated for 1 hr followed by LPS stimulation and measured after 24 hrs by Griess reagent-based assay relative to control; assay type: functional; conditions: time 25 hrs
Procedure, shortened: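 RAW264.7 cells (7 × 10^4/well, used 24 h after seeding) in DMEM with 10% heat-inactivated FBS, 37 °C, 5% CO2. Pretreated 1 h with compound (10 µM screen; 0.625–10 µM dose series), then LPS 0.5 µg/mL for 24 h. Supernatant mixed 1:1 with Griess reagent, 15 min at room temperature, absorbance read at […].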

[3] = tested on: RAW264.7; assay: Inhibition of MAPK signalling activation in mouse RAW264.7 cells assessed as reduction in LPS-induced JNK phosphorylation at 0.5 to 2 uM preincubated for 1 hr followed by LPS stimulation by Western blotting analysis; assay type: cell-based; conditions: dose 0.5-2 µM, TDE = time-dependent effect
Procedure, shortened: (§1)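 Pretreatment 1 h with 0.5–2 µM, then LPS 0.5 µg/mL for 30 min. p-IκB, IκB, p-p65, p65, ERK, JNK, p38 and their phosphorylated forms, plus β-actin, detected by Western blot (RIPA lysis, SDS-PAGE, PVDF, primary 16 h at 4 °C, HRP secondary 1:5000, ECL).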

[4] = tested on: RAW264.7; assay: Anti-inflammatory activity in mouse RAW264.7 cells assessed as inhibition of LPS-induced iNOS protein expression preincubated for 1 hr followed by LPS stimulation and measured after 24 hrs by Western blot analysis; assay type: functional, cell-based; conditions: dose 0.5-2 µM, time 25.0 hrs
Procedure, shortened: (§2)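 Cells pretreated 1 h with 0.5, 1, 2 µM, then LPS 0.5 µg/mL for 24 h. iNOS, COX-2 and β-actin detected by Western blot (RIPA lysis, PVDF, primary 16 h at 4 °C, HRP secondary, ECL). Blots representative of three separate experiments.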

[5] = tested on: Rattus norvegicus; assay: Antiarthritic activity in Sprague-Dawley rat model of arthritis assessed as reduction in CFA-induced inflammatory cell infiltration at 20 mg/kg, ig administered daily for 28 days starting from 14 days post-immunization and measured every 3 days by H and E staining based histopathological analysis; assay type: functional, organism-based; conditions: time 28.0 day
Procedure, shortened: (§3)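 AA rats (male SD, CFA intradermal into right hind paw) dosed intragastrically once daily at 20 or 40 mg/kg from day 14 to day 28. Killed after 29 days. Ankle joints fixed in 4% neutral buffered paraformaldehyde, decalcified in 10% EDTA, sectioned and H&E stained. Scored for synovial hyperplasia, inflammatory cell infiltration and cartilage destruction.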

[6] = tested on: RAW264.7; assay: Inhibition of NF-kappaB activation in mouse RAW264.7 cells assessed as reduction in LPS-induced p65 phosphorylation at 0.5 to 2 uM preincubated for 1 hr followed by LPS stimulation and measured after 30 mins by Western blotting analysis; assay type: cell-based; conditions: dose 0.5-2 µM, time 90.0 min; procedure, shortened: as §1
[7] = tested on: RAW264.7; assay: Inhibition of MAPK signalling activation in mouse RAW264.7 cells assessed as reduction in LPS-induced p38 phosphorylation at 0.5 to 2 uM preincubated for 1 hr followed by LPS stimulation by Western blotting analysis; assay type: cell-based; conditions: dose 0.5-2 µM, TDE = time-dependent effect; procedure, shortened: as §1
[8] = tested on: RAW264.7; assay: Inhibition of MAPK signalling activation in mouse RAW264.7 cells assessed as reduction in LPS-induced ERK phosphorylation at 0.5 to 2 uM preincubated for 1 hr followed by LPS stimulation by Western blotting analysis; assay type: cell-based; conditions: dose 0.5-2 µM, TDE = time-dependent effect; procedure, shortened: as §1
[9] = tested on: RAW264.7; assay: Anti-inflammatory activity in mouse RAW264.7 cells assessed as inhibition of LPS-induced COX-2 protein expression preincubated for 1 hr followed by LPS stimulation and measured after 24 hrs by Western blot analysis; assay type: functional, cell-based; conditions: dose 0.5-2 µM, time 25.0 hrs; procedure, shortened: as §2
[10] = tested on: RAW264.7; assay: Inhibition of NF-kappaB activation in mouse RAW264.7 cells assessed as reduction in LPS-induced p65 nuclear translocation at 0.5 to 2 uM preincubated for 1 hr followed by LPS stimulation and measured after 30 mins by Western blotting analysis; assay type: cell-based; conditions: dose 0.5-2 µM, time 90.0 min
[11] = tested on: RAW264.7; assay: Antiinflammatory activity in mouse RAW264.7 cells assessed as inhibition of LPS-induced nitric oxide production preincubated for 1 hr followed by LPS stimulation and measured after 24 hrs by Griess reagent-based assay; assay type: functional, cell-based
[12] = tested on: Rattus norvegicus; assay: Antiarthritic activity in Sprague-Dawley rat model of arthritis assessed as reduction in CFA-induced cartilage destruction at 20 mg/kg, […] and measured every 3 days by H and E staining based histopathological analysis; assay type: functional, organism-based
[13] = tested on: Rattus norvegicus; assay: Antiarthritic activity in Sprague-Dawley rat model of arthritis assessed as reduction in CFA-induced synovial hyperplasia at 20 mg/kg, ig administered daily for 28 days starting from 14 days post-immunization and measured every 3 days by H and E staining based histopathological analysis; assay type: functional, organism-based; conditions: time 28.0 day; procedure, shortened: as §3
[14] = tested on: RAW264.7; assay: Activation of Nrf2/HO-1 signalling pathway in mouse RAW264.7 cells assessed as increase in HO-1 protein expression at 0.5 to 2 uM preincubated for 1 hr followed by LPS stimulation and measured after 24 hrs by Western blotting analysis; assay type: cell-based; conditions: filed as activator, dose 0.5-2 µM, time 25.0 hrs
Procedure, shortened: (§4)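 RAW264.7 cells (2 × 10^6/well, grown 24 h) pretreated 1 h with 0.5, 1, 2 µM, then LPS 0.5 µg/mL for 24 h. Lysed in RIPA with PMSF and phosphatase inhibitors, SDS-PAGE, PVDF transfer. Primary antibodies (anti-Nrf2 or anti-HO-1) 16 h at 4 °C, HRP secondary 1:5000 1 h at room temperature, ECL detection. β-actin used for normalization.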

[15] = tested on: RAW264.7; assay: Cytotoxicity against mouse RAW264.7 cells assessed as reduction in cell viability incubated for 24 hrs in absence of LPS by MTT assay; assay type: cell-based; conditions: RAW264.7, 24 h
[16] = tested on: Rattus norvegicus; assay: Antiarthritic activity in Sprague-Dawley rat model of arthritis assessed as reduction in CFA-induced inflammatory cell infiltration at 40 mg/kg, ig administered daily for 28 days starting from 14 days post-immunization and measured every 3 days by H and E staining based histopathological analysis; assay type: functional, organism-based; conditions: time 28.0 day; procedure, shortened: as §3
[17] = tested on: Rattus norvegicus; assay: Antiarthritic activity in Sprague-Dawley rat model of arthritis assessed as reduction in CFA-induced cartilage destruction at 40 mg/kg, ig […] and measured every 3 days by H and E staining based histopathological analysis; assay type: functional, organism-based
[18] = tested on: RAW264.7; assay: Activation of Nrf2/HO-1 signalling pathway in mouse RAW264.7 cells assessed as increase in nuclear Nrf2 protein expression at 0.5 to 2 uM preincubated for 1 hr followed by LPS stimulation and measured after 24 hrs by Western blotting analysis; assay type: cell-based; conditions: filed as activator, dose 0.5-2 µM, time 25.0 hrs; procedure, shortened: as §4

With `COc1cc(OC)c2c(c1)C(C(O)c1ccc(OCc3ccc(F)cc3)cc1)OC2=O` (stereo not drawn) the Activity [1] was “inactive”, the inhibition at 10 µM [2] was 95.2% and the inhibition [3] was “Tde”. For the same compound, the inhibition [4] was “Dose-dependent effect”, the Activity [5] was “Active” and the inhibition [6] was “Active”. The inhibition [7] was “Tde”, the inhibition [8] was “Tde” and the inhibition [9] was “Dose-dependent effect”. For the same compound, the inhibition [10] was “Active”, the IC50 [11] was 760 nM and the Activity [12] was “Active”. For the same compound, the Activity [13] was “Active”, the Activity [14] was “Active” and the IC50 [15] was over 40000 nM. The Activity [16] was “Active”, the Activity [17] was “Active” and the Activity [18] was “Active”.
